Source: PubChem BioAssay (several laboratories)
This is a sample that favours compounds with a hit; in the whole collection about 3.1% have one here.
MEKK2mut PB1 HTS: signal of MEK5 binding to mutant human MEKK2 PB1 domain. bead flow cytometry, Alexa488-MEK5 binding to MEKK2 mutant. percent response, % at 10 µM. hit rate 0.35% among 290,000. AID 1530; in the data active means percent response above about 24%, passing the limit was not always enough
MEKK3 PB1 HTS: MEKK3-MEK5 PB1 interaction, increase or decrease; bead-based flow cytometry, Alexa488-MEK5 binding to MEKK3; actives lie on both sides; 0 = blocked by unlabeled MEK5, 100 = vehicle; binding response (% of control), % at 10 µM; hit rate 1.4% among 290,000;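 active means binding response more than 3 SD above or below the average of its plate-row segment, actives on both sides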;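 further: Alexa488 bead fluorescence after subtracting the streptavidin-only scavenger bead signal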
PREPL inh: inhibitors of human prolyl oligopeptidase-like enzyme PREPL. Q4J6C6. recombinant PREPL, fluorescence polarization activity-based probe. inhibition, % at 5.96 µM. hit rate 0.68% among 320,000. AID 2751; in the data active means inhibition above about 43%;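 further: 0% = enzyme with DMSO and 100% = wells lacking enzyme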
UBC13 polyUb: inhibitors of human UBC13 polyubiquitin chain formation. inhibition, % at 20 µM. P61088. TR-FRET. hit rate 0.47% among 330,000; in the data active means inhibition above about 45%, passing the limit was not always enough
Apaf-1 inh: inhibitors of human Apaf-1 apoptosome. inhibition, % at 20 µM. O14727. hit rate 0.71% among 330,000. reconstituted apoptosome caspase-3 activity, DEVD-Rh110 fluorescence; active means inhibition of at least 40% at 20 µM;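 further: plate controls were DMSO wells for no effect and DEVD-CHO caspase inhibitor wells for full effect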
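System: Apoptosome proteins | Medium: Hepes pH 7.5 with detergent and BSA | Also added: Cytochrome c trigger plus (Z-DEVD)2-Rh110 caspase-3 substrate | Incubation: 30 min compound preincubation, 50 min activation, room temperature | Detection: Rhodamine 110 fluorescence at Ex 480/Em 540 nm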
MEKK2wt PB1 HTS: raises or lowers MEK5 binding to wildtype human MEKK2 PB1 domain | Q9Y2U5 | hit rate 1.1% among 290,000 | bead flow cytometry, Alexa488-MEK5 binding to MEKK2 WT; actives lie on both sides | AID 1531 | binding response (% of control), % at 10 µM; in the data active means binding response below about 67% or above about 130%
MEKK2wt confirm: raises or lowers MEK5 binding to wildtype human MEKK2, retest | binding response (% of control), % at 10 µM | AID 1892 | hit rate 2.4% among 5,900 | shares compounds with MEKK3 PB1 HTS | bead flow cytometry, Alexa488-MEK5 binding to MEKK2 WT; actives lie on both sides; in the data active means binding response below about 16% or above about 210%; inactive means in between
MEKK2mut confirm: signal of MEK5 binding to mutant human MEKK2, retest; percent response, % at 10 µM; hit rate 2% among 5,900; shares compounds with MEKK3 PB1 HTS; bead flow cytometry, Alexa488-MEK5 binding to MEKK2 mutant; in the data active means percent response mostly above about 71%, no sharp cut-off; inactive means mostly below about 38%;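 further: higher means compound restores mutant binding toward wildtype level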
MEKK3-MEK5 inh: confirmation of inhibitors of MEK5 binding to human MEKK3 | shares compounds with MEKK3 PB1 HTS | bead flow cytometry, Alexa488-MEK5 binding to MEKK3; hits give low values | binding response (% of control), % at 10 µM | hit rate 1.8% among 5,900;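 active means binding response below 72% of control, or above a set upper limit, though filed actives all read lower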;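 further: 100% = DMSO only wells and 0% = binding blocked by excess unlabeled MEK5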
The depositor's hits bear a star; [ ] = another dose, or the depositor's remark.

Screening Cc1cccc(NC(=O)CN2C(=O)N/C(=C/c3ccc(C)o3)C2=O)c1 returned MEKK2mut PB1 HTS 1.0, MEKK3 PB1 HTS 129.0*, PREPL inh -3.8, MEKK2wt PB1 HTS 105.0, MEKK2wt confirm 103.0, MEKK2mut confirm 4.0 and MEKK3-MEK5 inh 99.0.
For COc1ccc(CN2CCN(C(=O)c3c(-c4ccccc4)noc3C)CC2)cc1F the results were PREPL inh 3.6, UBC13 polyUb -1.6 and Apaf-1 inh -11.3.
CCOC(=O)c1c(CN2CCN(CC#N)CC2)n(C)c2cc(Br)c(OC)cc12 was read as MEKK2mut PB1 HTS 2.0, MEKK3 PB1 HTS 105.0, PREPL inh -2.2, UBC13 polyUb 3.0, Apaf-1 inh 15.7 and MEKK2wt PB1 HTS 105.0.
`COC(=O)c1cc(NC(=O)c2ccccc2)c(=O)oc1/C=C/Nc1ccc(Oc2ccccc2)cc1` gave MEKK2mut PB1 HTS 734.0*, MEKK3 PB1 HTS 85.0, UBC13 polyUb -147.0, Apaf-1 inh 8.3, MEKK2wt PB1 HTS 218.0*, MEKK2wt confirm 87.0, MEKK2mut confirm -30.0 and MEKK3-MEK5 inh 73.0.
Screening CC(C)C(NS(=O)(=O)c1c(Cl)cccc1Cl)C(=O)OCC(=O)c1c[nH]c2ccccc12 (centres undefined) returned MEKK2mut PB1 HTS 76.0*, MEKK3 PB1 HTS 77.0, PREPL inh -66.7, UBC13 polyUb -0.5, Apaf-1 inh 5.1, MEKK2wt PB1 HTS -2.0*, MEKK2wt confirm 105.0, MEKK2mut confirm 9.0 and MEKK3-MEK5 inh 102.0.
For Cc1cc(C)nc(NC(=NCCc2c[nH]c3ccccc23)NC(=O)Nc2ccc(Cl)cc2)n1 the results were MEKK2mut PB1 HTS 1.0, MEKK3 PB1 HTS 59.0*[inhibitor], PREPL inh 17.8, UBC13 polyUb -7.3, Apaf-1 inh 2.1, MEKK2wt PB1 HTS 111.0, MEKK2wt confirm 106.0, MEKK2mut confirm -2.0 and MEKK3-MEK5 inh 103.0.
For CCOC(=O)C1CCN(S(=O)(=O)c2ccc(-n3cnnn3)c(C)c2)CC1 the results were MEKK2mut PB1 HTS -11.0, MEKK3 PB1 HTS 79.0*[inhibitor], PREPL inh -1.8, UBC13 polyUb 40.2, Apaf-1 inh -17.2, MEKK2wt PB1 HTS 86.0, MEKK2wt confirm 101.0, MEKK2mut confirm -3.0 and MEKK3-MEK5 inh 102.0.
For COc1ncnc2c1sc1nc(-c3ccccc3)c3c(c12)CCCC3 the results were MEKK2mut PB1 HTS 0.0, MEKK3 PB1 HTS 146.0*, PREPL inh -11.2, UBC13 polyUb 11.7, Apaf-1 inh 17.0, MEKK2wt PB1 HTS 107.0, MEKK2wt confirm 96.0, MEKK2mut confirm -3.0 and MEKK3-MEK5 inh 102.0.
Screening COc1cc2c(cc1NC(=S)Nc1cccc3ccccc13)oc1ccccc12 returned MEKK2mut PB1 HTS -3.0, MEKK3 PB1 HTS 99.0, PREPL inh 36.5, UBC13 polyUb -14.9, Apaf-1 inh 2.4 and MEKK2wt PB1 HTS 92.0.
O=c1c2ccccc2nnn1CCO was read as MEKK2mut PB1 HTS 7.0, MEKK3 PB1 HTS 102.0, PREPL inh -3.0, UBC13 polyUb 5.6, Apaf-1 inh -5.4 and MEKK2wt PB1 HTS 105.0.
Cc1ccc(C)c(OCC(=O)Nc2ccc3c(c2)OCO3)c1C was read as MEKK2mut PB1 HTS 0.0, MEKK3 PB1 HTS 105.0, PREPL inh 14.0, UBC13 polyUb 6.2, Apaf-1 inh 9.4 and MEKK2wt PB1 HTS 93.0.
Cc1nc(CSc2ccc(Br)cc2)cs1 was read as MEKK2mut PB1 HTS 1.0, MEKK3 PB1 HTS 100.0, PREPL inh -11.4, UBC13 polyUb 4.8, Apaf-1 inh 3.4 and MEKK2wt PB1 HTS 100.0.
Screening Nc1ccc(Nc2ccccc2N)cc1 returned MEKK2mut PB1 HTS -3.0, MEKK3 PB1 HTS 60.0*[inhibitor], PREPL inh 94.4*, UBC13 polyUb -32.3, Apaf-1 inh 18.0, MEKK2wt PB1 HTS 69.0, MEKK2wt confirm 78.0, MEKK2mut confirm 7.0 and MEKK3-MEK5 inh 60.0*.
`COC(/C(=N/O)c1ccc(Cl)cc1)c1ccccc1` (centres undefined) gave MEKK2mut PB1 HTS -2.0, MEKK3 PB1 HTS 94.0, PREPL inh -3.8, UBC13 polyUb 9.2, Apaf-1 inh 17.7 and MEKK2wt PB1 HTS 92.0.
COc1ccc(-c2nn(-c3ccccc3)cc2C(N)=O)cc1OC was read as MEKK2mut PB1 HTS 0.0, MEKK3 PB1 HTS 99.0, PREPL inh 3.2, UBC13 polyUb -6.5, Apaf-1 inh 10.1 and MEKK2wt PB1 HTS 103.0.
CCOC(=O)CCC(NC(=O)CCCC(=O)NC(CCC(=O)OCC)C(=O)OCC)C(=O)OCC (centres undefined) was read as MEKK2mut PB1 HTS 1.0, MEKK3 PB1 HTS 129.0*, PREPL inh 11.5, UBC13 polyUb -4.7, Apaf-1 inh 10.3, MEKK2wt PB1 HTS 108.0, MEKK2wt confirm 104.0, MEKK2mut confirm -1.0 and MEKK3-MEK5 inh 108.0.
For COc1ccc(/C=C\c2onc(C)c2S(=O)(=O)N2CCC(C(=O)NCc3ccco3)CC2)cc1 the results were MEKK2mut PB1 HTS 31.0, MEKK3 PB1 HTS 130.0*, PREPL inh 1.5, UBC13 polyUb -6.8, Apaf-1 inh 0.2, MEKK2wt PB1 HTS 115.0, MEKK2wt confirm 107.0, MEKK2mut confirm 5.0 and MEKK3-MEK5 inh 106.0.
CN1CCN(c2ccc(Cl)cc2NC(=O)/C=C/c2ccc(F)cc2)CC1 was read as MEKK2mut PB1 HTS 51.0*, MEKK3 PB1 HTS 108.0, PREPL inh -1.1, UBC13 polyUb 18.1, Apaf-1 inh 10.6, MEKK2wt PB1 HTS 195.0*, MEKK2wt confirm 185.0, MEKK2mut confirm 60.0 and MEKK3-MEK5 inh 109.0.
Screening Cc1ccc(C(=O)NC2CCCc3ccccc32)cc1[N+](=O)[O-] (centres undefined) returned MEKK2mut PB1 HTS 4.0, MEKK3 PB1 HTS 104.0, PREPL inh 3.8, UBC13 polyUb -1.0, Apaf-1 inh 13.0 and MEKK2wt PB1 HTS 99.0.
For CC(C)(C)c1cc(Cl)ccc1OCCOCCN1CCCC1 the results were MEKK2mut PB1 HTS 10.0, MEKK3 PB1 HTS 102.0, PREPL inh 13.3, UBC13 polyUb 10.4, Apaf-1 inh 21.7 and MEKK2wt PB1 HTS 124.0.
